Key:
[1] = test system: Candida parapsilosis; test: Antifungal activity against Candida parapsilosis ATCC 22019 after 24 to 72 hrs by broth microdilution method; format: functional; settings: Lodderomyces parapsilosis
Summary of the method: (§1)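 Broth microdilution MIC per CLSI M27-A3 (yeasts) or M38-A2 (molds). RPMI 1640 with L-glutamine, without bicarbonate, buffered to pH 7.0 with 0.165 M MOPS. Final test range for the compounds was 0.175–87.5 μM. Incubation at 35°C with visual reading at 24–72 h. MIC was the lowest concentration giving 100% inhibition versus the growth control (azoles 50% or 100%, by organism). Each isolate was run in duplicate in two independent experiments.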

[2] = test system: Aspergillus fumigatus; test: Antifungal activity against Aspergillus fumigatus 05-203114 after 24 to 72 hrs by broth microdilution method; format: functional; summary of the method: as §1
[3] = test system: Cryptococcus neoformans; test: Antifungal activity against Cryptococcus neoformans 05-202523 after 24 to 72 hrs by broth microdilution method; format: functional; summary of the method: as §1
[4] = Antifungal activity against Exophiala jeanselmei 03-200268 after 24 to 72 hrs by broth microdilution method; format: functional; summary of the method: as §1
[5] = test system: Candida tropicalis; test: Antifungal activity against Candida tropicalis 04-202361 after 24 to 72 hrs by broth microdilution method; format: functional; summary of the method: as §1
[6] = test system: Lomentospora prolificans; test: Antifungal activity against Scedosporium prolificans 05-203060 after 48 to 72 hrs; format: functional
Summary of the method: (§2)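 CLSI M38-A2 broth microdilution for molds in RPMI 1640 with L-glutamine and no bicarbonate, buffered with 0.165 M MOPS to pH 7.0. Compounds were dissolved in water and tested at 0.175–87.5 μM final, 35°C, up to 7 days. MIC was read visually as 100% inhibition versus growth control. For MFC, clear wells were plated on SDA and the lowest concentration with no colonies taken. Each isolate was run in duplicate, two independent experiments.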

[7] = test system: Candida parapsilosis; test: Antifungal activity against Candida parapsilosis ATCC 22019 after 48 to 72 hrs; format: functional; settings: Lodderomyces parapsilosis
Summary of the method: (§3)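 MFC: after the MIC read, 30-μl aliquots from each well without visible growth were plated onto Sabouraud dextrose agar and incubated at 35°C. Reading was at 48–72 h for yeasts and up to 7 days for molds. MFC was the lowest concentration with no colonies.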

[8] = test system: Candida parapsilosis; test: Antifungal activity against Candida parapsilosis 04-202398 after 24 to 72 hrs by broth microdilution method; format: functional; settings: Lodderomyces parapsilosis; summary of the method: as §1
[9] = test system: Cryptococcus neoformans; test: Antifungal activity against Cryptococcus neoformans ATCC 90112 after 24 to 72 hrs by broth microdilution method; format: functional; summary of the method: as §1
[10] = test system: Rhizopus arrhizus; test: Antifungal activity against Rhizopus oryzae 05-203111 after 24 to 72 hrs by broth microdilution method; format: functional
Summary of the method: (§4)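 Mold isolates subcultured on potato dextrose agar, then tested by CLSI M38-A2 broth microdilution in RPMI 1640 (L-glutamine, no bicarbonate) buffered to pH 7.0 with 0.165 M MOPS. Compounds were dissolved in water and tested at a final 0.175–87.5 μM. Plates were incubated at 35°C. MIC was read visually as the lowest concentration giving 100% inhibition versus the growth control. Each isolate was run in duplicate in two independent experiments.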

[11] = test system: Rhizopus arrhizus; test: Antifungal activity against Rhizopus oryzae 05-203111 after 48 to 72 hrs; format: functional
Summary of the method: (§5)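 After the broth microdilution MIC read, suspension from every well without visible growth was plated onto Sabouraud dextrose agar and incubated at 35°C, up to 7 days for molds. MFC was taken as the lowest drug concentration with no colonies.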

[12] = test system: Scedosporium apiospermum; test: Antifungal activity against Scedosporium apiospermum 05-203100 after 48 to 72 hrs; format: functional; settings: in the assay text read “for up to 7 days” for “after 48 to 72 hrs”; summary of the method: as §5
[13] = test system: Fusarium solani; test: Antifungal activity against Fusarium solani 04-203102 after 24 to 72 hrs by broth microdilution method; format: functional; summary of the method: as §4
[14] = test system: Candida albicans; test: Antifungal activity against Candida albicans ATCC 10231 after 24 to 72 hrs by broth microdilution method; format: functional; summary of the method: as §1
[15] = test system: Scedosporium apiospermum; test: Antifungal activity against Scedosporium apiospermum 05-203100 after 24 to 72 hrs by broth microdilution method; format: functional; summary of the method: as §4
[16] = test system: Candida albicans; test: Antifungal activity against Candida albicans ATCC 90028 after 24 to 72 hrs by broth microdilution method; format: functional; summary of the method: as §1
[17] = Antifungal activity against Paecilomyces lilacinus 05-200601 after 24 to 72 hrs by broth microdilution method; format: functional; settings: Purpureocillium lilacinum; summary of the method: as §4
[18] = test system: Cryptococcus gattii species complex; test: Antifungal activity against Cryptococcus gattii 05-200122 after 24 to 72 hrs by broth microdilution method; format: functional, Cryptococcus bacillisporus; summary of the method: as §1
[19] = test system: Pichia kudriavzevii; test: Antifungal activity against Candida krusei 04-202328 after 24 to 72 hrs by broth microdilution method; format: functional; summary of the method: as §1
[20] = test system: Nakaseomyces glabratus; test: Antifungal activity against Candida glabrata 04-202345 after 24 to 72 hrs by broth microdilution method; format: functional; summary of the method: as §1
[21] = test system: Aspergillus terreus; test: Antifungal activity against Aspergillus terreus 05-202844 after 24 to 72 hrs by broth microdilution method; format: functional; summary of the method: as §1
[22] = test system: Nakaseomyces glabratus; test: Antifungal activity against Candida glabrata 04-202345 after 48 to 72 hrs; format: functional; summary of the method: as §3
[23] = test system: Cryptococcus neoformans; test: Antifungal activity against Cryptococcus neoformans 05-202523 after 48 to 72 hrs; format: functional; summary of the method: as §3
[24] = test system: Pichia kudriavzevii; test: Antifungal activity against Candida krusei ATCC 6258 after 24 to 72 hrs by broth microdilution method; format: functional; summary of the method: as §1
[25] = test system: Lichtheimia corymbifera; test: Antifungal activity against Absidia corymbifera 04-200170 after 24 to 72 hrs by broth microdilution method; format: functional; summary of the method: as §1
[26] = test system: Lomentospora prolificans; test: Antifungal activity against Scedosporium prolificans 05-203060 after 24 to 72 hrs by broth microdilution method; format: functional; summary of the method: as §4
[27] = test system: Aspergillus flavus; test: Antifungal activity against Aspergillus flavus ATCC 204304 after 24 to 72 hrs by broth microdilution method; format: functional; summary of the method: as §1
[28] = Antifungal activity against Exophiala jeanselmei 03-200268 after 48 to 72 hrs; format: functional; summary of the method: as §2
[29] = test system: Exophiala spinifera; test: Antifungal activity against Exophiala spinifera 03-200803 after 24 to 72 hrs by broth microdilution method; format: functional; summary of the method: as §4
[30] = test system: Aspergillus flavus; test: Antifungal activity against Aspergillus flavus 05-203758 after 24 to 72 hrs by broth microdilution method; format: functional; summary of the method: as §1
[31] = test system: Aspergillus fumigatus; test: Antifungal activity against Aspergillus fumigatus ATCC 204305 after 24 to 72 hrs by broth microdilution method; format: functional; summary of the method: as §1
[32] = test system: Cunninghamella bertholletiae; test: Antifungal activity against Cunninghamella bertholletiae 99-12187 after 24 to 72 hrs by broth microdilution method; format: functional; summary of the method: as §1
[33] = test system: Lichtheimia corymbifera; test: Antifungal activity against Absidia corymbifera 04-200170 after 48 to 72 hrs; format: functional; summary of the method: as §2
[34] = test system: Aspergillus fumigatus; test: Antifungal activity against Aspergillus fumigatus ATCC 204305 after 48 to 72 hrs; format: functional; summary of the method: as §2
[35] = test system: Aspergillus flavus; test: Antifungal activity against Aspergillus flavus 05-203758 after 48 to 72 hrs; format: functional; summary of the method: as §2
[36] = test system: Aspergillus flavus; test: Antifungal activity against Aspergillus flavus ATCC 204304 after 48 to 72 hrs; format: functional; summary of the method: as §3
[37] = test system: Candida parapsilosis; test: Antifungal activity against Candida parapsilosis 04-202398 after 48 to 72 hrs; format: functional; settings: Lodderomyces parapsilosis
Summary of the method: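 CLSI M27-A3 broth microdilution for yeasts in RPMI 1640 with L-glutamine and no bicarbonate, buffered with 0.165 M MOPS to pH 7.0. Compounds were dissolved in water and tested at 0.175–87.5 μM final, 35°C. MIC was read visually at 24–72 h as 100% inhibition versus growth control. For MFC, 30 μl from clear wells went onto SDA at 35°C for 48–72 h, reading the lowest concentration without colonies. Duplicates, two independent runs.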

[38] = Antifungal activity against Paecilomyces lilacinus 05-200601 after 48 to 72 hrs; format: functional; settings: Purpureocillium lilacinum; summary of the method: as §2
[39] = test system: Pichia kudriavzevii; test: Antifungal activity against Candida krusei […] after 48 to 72 hrs; format: functional; summary of the method: as §3
[40] = test system: Aspergillus fumigatus; test: Antifungal activity against Aspergillus fumigatus 05-203114 after 48 to 72 hrs; format: functional; summary of the method: as §2
[41] = test system: Pichia kudriavzevii; test: Antifungal activity against Candida krusei ATCC 9258 after 24 to 72 hrs by broth microdilution method; format: functional; summary of the method: as §1
[42] = test system: Aspergillus terreus; test: Antifungal activity against Aspergillus terreus 05-202844 after 48 to 72 hrs; format: functional; summary of the method: as §3

Row | Compound | MIC [1] [µg/mL] | MIC [2] [µg/mL] | MIC [3] [µg/mL] | MIC [4] [µg/mL] | MIC [5] [µg/mL] | MFC [6] [µg/mL] | MIC [8] [µg/mL] | MIC [9] [µg/mL] | MIC [10] [µg/mL] | MIC [13] [µg/mL] | MIC [14] [µg/mL] | MIC [15] [µg/mL] | MIC [16] [µg/mL] | MIC [17] [µg/mL] | MIC [18] [µg/mL] | MIC [19] [µg/mL] | MIC [20] [µg/mL] | MIC [21] [µg/mL] | MIC [24] [µg/mL] | MIC [25] [µg/mL] | further results
1 | CC(C)(C)CCc1cc[n+](CCCCCCCCCCCC[n+]2ccc(CCC(C)(C)C)cc2)cc1.[Cl-].[Cl-] | 1.58 | > 50.7 | 25.3 | 1.58 | 1.58 | 12.7 | 50.7 | 1.58 | 6.3 | > 50.7 | 3.2 | 6.3 | 3.2 | > 50.7 | 1.58 | 25.3 | 0.79 | 50.7 | 25.3 | > 50.7 | MFC [7]: 3.2 µg/mL; MFC [11]: 25.3 µg/mL; MFC [12]: 12.7 µg/mL; MFC [22]: 1.58 µg/mL; MFC [23]: 50.7 µg/mL; MIC [26]: 1.58 µg/mL; MIC [27]: > 50.7 µg/mL; MFC [28]: 3.2 µg/mL; MIC [29]: 0.79 µg/mL; MIC [30]: > 50.7 µg/mL; MIC [31]: > 50.7 µg/mL; MIC [32]: > 50.7 µg/mL
2 | CCCCCc1cc[n+](CCCCCCCCCCCC[n+]2ccc(CCCCC)c(CCCCC)c2)cc1CCCCC.[Cl-].[Cl-] | 1.86 | 7.5 | 7.5 | 1.86 | 1.86 | 3.7 | 7.5 | 1.86 | 1.86 | 14.9 | 1.86 | 3.7 | 1.86 | 14.9 | 1.86 | 1.86 | 0.93 | 0.93 | 1.86 | 14.9 | MFC [33]: 27.8 µg/mL; MFC [34]: 14.9 µg/mL; MFC [35]: 29.8 µg/mL; MFC [36]: 14.9 µg/mL; MFC [37]: 14.9 µg/mL; MFC [38]: 29.8 µg/mL; MFC [39]: 3.7 µg/mL; MIC [26]: 1.86 µg/mL; MIC [27]: 7.5 µg/mL; MFC [40]: 14.9 µg/mL; MFC [28]: 3.7 µg/mL; MIC [29]: 1.86 µg/mL; MIC [41]: 1.86 µg/mL; MIC [30]: 14.9 µg/mL; MIC [31]: 7.5 µg/mL; MFC [42]: 1.86 µg/mL; MIC [32]: 7.5 µg/mL

From ChEMBL document CHEMBL1629527, “In vitro antifungal activities of bis(alkylpyridinium)alkane compounds against pathogenic yeasts and molds” (Antimicrob Agents Chemother, 2010)
